Tests used:
[1] = biological target: T1, Adrenergic receptor alpha-1 (Rattus norvegicus, UniProt P15823+P23944+P43140); experiment: Intrinsic activity towards Alpha-1 adrenergic receptor by the displacement of [3H]prazosin from rat cerebral cortex membrane in presence of 1 nM GTP.; type: tissue-based
T1 sequence (P15823 whole entry): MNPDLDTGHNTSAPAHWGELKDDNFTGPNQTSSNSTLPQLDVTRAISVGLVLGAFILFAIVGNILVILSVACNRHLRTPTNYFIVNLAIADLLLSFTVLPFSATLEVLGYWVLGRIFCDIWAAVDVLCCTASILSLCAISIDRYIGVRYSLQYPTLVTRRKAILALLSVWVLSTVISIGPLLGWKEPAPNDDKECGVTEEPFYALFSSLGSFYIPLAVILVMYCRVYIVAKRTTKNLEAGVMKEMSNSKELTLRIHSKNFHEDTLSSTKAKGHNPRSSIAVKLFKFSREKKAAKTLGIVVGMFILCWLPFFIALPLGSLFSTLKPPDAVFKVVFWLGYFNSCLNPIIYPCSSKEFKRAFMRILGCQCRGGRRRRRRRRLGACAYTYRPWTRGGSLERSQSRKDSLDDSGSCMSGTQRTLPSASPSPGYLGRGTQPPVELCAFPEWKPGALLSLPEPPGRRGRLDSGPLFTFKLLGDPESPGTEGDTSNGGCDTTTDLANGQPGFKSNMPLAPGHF
T1 sequence (P23944 whole entry): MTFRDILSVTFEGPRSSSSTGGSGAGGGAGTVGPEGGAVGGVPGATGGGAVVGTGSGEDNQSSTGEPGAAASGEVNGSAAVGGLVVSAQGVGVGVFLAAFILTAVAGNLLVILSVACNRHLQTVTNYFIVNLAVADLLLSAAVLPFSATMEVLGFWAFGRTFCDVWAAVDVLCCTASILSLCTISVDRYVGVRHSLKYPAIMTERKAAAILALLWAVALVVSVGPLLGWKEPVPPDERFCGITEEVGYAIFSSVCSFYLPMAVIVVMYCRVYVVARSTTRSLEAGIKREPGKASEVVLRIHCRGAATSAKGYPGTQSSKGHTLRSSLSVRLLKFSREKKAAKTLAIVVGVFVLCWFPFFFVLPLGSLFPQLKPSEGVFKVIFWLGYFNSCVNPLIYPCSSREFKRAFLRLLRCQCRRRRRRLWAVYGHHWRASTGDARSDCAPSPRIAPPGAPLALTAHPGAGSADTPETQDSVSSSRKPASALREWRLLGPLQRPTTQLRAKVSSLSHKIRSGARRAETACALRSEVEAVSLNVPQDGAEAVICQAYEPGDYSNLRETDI
T1 sequence (P43140 whole entry): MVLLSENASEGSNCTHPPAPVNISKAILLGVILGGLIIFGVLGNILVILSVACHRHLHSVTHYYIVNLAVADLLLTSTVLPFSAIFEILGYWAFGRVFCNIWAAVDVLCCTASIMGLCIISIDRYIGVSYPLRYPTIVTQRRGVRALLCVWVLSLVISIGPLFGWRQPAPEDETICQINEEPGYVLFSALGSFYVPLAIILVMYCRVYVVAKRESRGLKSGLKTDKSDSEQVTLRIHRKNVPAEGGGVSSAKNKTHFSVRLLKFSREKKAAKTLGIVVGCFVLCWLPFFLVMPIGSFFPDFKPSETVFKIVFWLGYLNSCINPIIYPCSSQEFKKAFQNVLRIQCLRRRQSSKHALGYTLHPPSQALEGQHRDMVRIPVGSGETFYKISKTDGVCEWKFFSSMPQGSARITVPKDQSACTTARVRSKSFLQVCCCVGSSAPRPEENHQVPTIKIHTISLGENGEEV

[2] = biological target: T1, Adrenergic receptor alpha-1; experiment: Intrinsic activity towards Alpha-1 adrenergic receptor by the displacement of [3H]prazosin from rat cerebral cortex membrane in absence of 1 nM GTP; type: tissue-based
[3] = biological target: Adrenergic receptor alpha-1 (Rattus norvegicus) (UniProt P15823+P23944+P43140)
[4] = biological target: T2, 5-hydroxytryptamine receptor 1A (Rattus norvegicus, UniProt P19327); experiment: Displacement of [3H]8-OH-DPAT from 5-hydroxytryptamine 1A receptor of rat cortex membranes; type: cell membranes, Membrane
T2 sequence (P19327 whole entry): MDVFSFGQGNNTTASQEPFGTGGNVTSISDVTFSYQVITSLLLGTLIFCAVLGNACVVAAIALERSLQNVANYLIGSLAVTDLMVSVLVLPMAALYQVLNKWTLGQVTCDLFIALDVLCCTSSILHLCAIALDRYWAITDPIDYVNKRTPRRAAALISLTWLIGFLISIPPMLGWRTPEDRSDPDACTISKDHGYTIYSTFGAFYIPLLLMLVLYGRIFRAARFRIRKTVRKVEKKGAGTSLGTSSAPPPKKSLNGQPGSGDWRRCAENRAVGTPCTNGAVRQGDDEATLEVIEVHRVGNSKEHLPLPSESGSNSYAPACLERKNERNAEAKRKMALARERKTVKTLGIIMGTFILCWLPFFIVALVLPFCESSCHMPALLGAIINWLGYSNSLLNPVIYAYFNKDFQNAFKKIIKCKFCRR
Method in brief: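 Competition binding with seven drug concentrations, each in triplicate, across three separate experiments. IC50 values were converted to Ki by the Cheng–Prusoff equation, Ki = IC50/(1 + [L]/Kd), where [L] is the radioligand concentration and Kd its dissociation constant. Ki is reported as mean ± SD.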

[5] = biological target: T3, Adrenergic receptor alpha-2 (Rattus norvegicus, UniProt P22086+P19328+P22909); experiment: Binding affinity for Alpha-2 adrenergic receptor in rat cortex membranes using [3H]rauwolscine as radioligand; type: cell membranes
T3 sequence (P22086 whole entry): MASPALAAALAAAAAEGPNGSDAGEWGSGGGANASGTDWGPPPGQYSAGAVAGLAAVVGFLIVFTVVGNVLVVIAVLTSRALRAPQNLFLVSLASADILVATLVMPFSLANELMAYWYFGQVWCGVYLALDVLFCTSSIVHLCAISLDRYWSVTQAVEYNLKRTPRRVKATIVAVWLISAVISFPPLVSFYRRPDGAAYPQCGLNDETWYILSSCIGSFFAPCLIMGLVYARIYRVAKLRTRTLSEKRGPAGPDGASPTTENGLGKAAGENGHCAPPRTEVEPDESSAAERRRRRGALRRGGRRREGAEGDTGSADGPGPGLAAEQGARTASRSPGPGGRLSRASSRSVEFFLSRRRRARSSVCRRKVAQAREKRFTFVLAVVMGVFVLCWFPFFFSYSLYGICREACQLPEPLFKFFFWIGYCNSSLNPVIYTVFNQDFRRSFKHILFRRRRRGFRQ
T3 sequence (P19328 whole entry): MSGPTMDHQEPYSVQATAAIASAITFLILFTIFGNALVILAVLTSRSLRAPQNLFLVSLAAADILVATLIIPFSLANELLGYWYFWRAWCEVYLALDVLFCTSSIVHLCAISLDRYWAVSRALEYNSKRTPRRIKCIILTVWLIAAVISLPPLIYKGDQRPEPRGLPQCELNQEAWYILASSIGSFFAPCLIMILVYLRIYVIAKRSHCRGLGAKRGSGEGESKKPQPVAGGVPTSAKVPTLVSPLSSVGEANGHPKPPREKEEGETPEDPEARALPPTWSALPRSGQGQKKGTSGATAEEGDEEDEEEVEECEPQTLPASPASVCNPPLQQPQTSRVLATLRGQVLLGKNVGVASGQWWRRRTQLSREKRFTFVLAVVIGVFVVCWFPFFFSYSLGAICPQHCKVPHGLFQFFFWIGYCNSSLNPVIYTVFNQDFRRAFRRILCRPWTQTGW
T3 sequence (P22909 whole entry): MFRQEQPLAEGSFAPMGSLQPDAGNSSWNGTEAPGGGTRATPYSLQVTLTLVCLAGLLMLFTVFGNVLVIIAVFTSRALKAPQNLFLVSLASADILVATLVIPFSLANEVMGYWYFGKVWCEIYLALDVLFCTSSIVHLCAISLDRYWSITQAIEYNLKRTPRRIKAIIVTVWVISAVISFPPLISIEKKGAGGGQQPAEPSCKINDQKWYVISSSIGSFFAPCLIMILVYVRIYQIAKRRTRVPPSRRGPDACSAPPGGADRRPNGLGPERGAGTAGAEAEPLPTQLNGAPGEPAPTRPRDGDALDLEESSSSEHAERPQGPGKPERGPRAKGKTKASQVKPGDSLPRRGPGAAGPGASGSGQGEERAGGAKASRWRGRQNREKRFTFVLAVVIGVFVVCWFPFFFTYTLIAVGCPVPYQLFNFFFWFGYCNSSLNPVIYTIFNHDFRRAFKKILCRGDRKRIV

[6] = biological target: T1, Adrenergic receptor alpha-1; experiment: Binding affinity for Alpha-1 adrenergic receptor in rat cortex membranes using [3H]-prazosin as radioligand; type: cell membranes

SMILES	Ki [1]	Ki [2]	GTP shift [3]	Ki [4]	Ki [5]	Ki [6]
COc1ccccc1N1CCN(CCCCCCCn2ncc(N3CCN(CC4COc5ccccc5O4)CC3)c(Cl)c2=O)CC1 (configuration not stated)				11.1 nM	0.85 nM	1.68 nM
CC(C)Oc1ccccc1N1CCN(CCCCCCCn2ncc(Cl)c(N3CCN(C(=O)c4ccco4)CC3)c2=O)CC1				1.16 nM	0.66 nM	0.08 nM
CCOc1ccccc1N1CCN(CCCCCCCn2ncc(N3CCN(CC4COc5ccccc5O4)CC3)c(Cl)c2=O)CC1 (configuration not stated)				49.8 nM	2.16 nM	0.42 nM
COc1ccccc1OCCN1CCN(c2cnn(CCCCCCCN3CCN(c4ccccc4OC)CC3)c(=O)c2Cl)CC1						1.45 nM
CCOc1ccccc1OCCN1CCN(c2cnn(CCCCCCCN3CCN(c4ccccc4OC(C)C)CC3)c(=O)c2Cl)CC1	0.22 nM	0.28 nM	0.8	2.54 nM		
COc1cc2nc(N3CCN(C(=O)c4ccco4)CC3)nc(N)c2cc1OC			1.2			
CC(C)Oc1ccccc1N1CCN(CCCCCCCn2ncc(N3CCN(CC4COc5ccccc5O4)CC3)c(Cl)c2=O)CC1 (configuration not stated)	0.33 nM	0.23 nM	1.4	2.47 nM	3.34 nM	0.31 nM
CC(C)Oc1ccccc1N1CCN(CCCCCCCn2ncc(Cl)c(N3CCN(CC4COc5ccccc5O4)CC3)c2=O)CC1 (configuration not stated)				1.52 nM	13.4 nM	0.32 nM
CCOc1ccccc1OCCN1CCN(c2cnn(CCCCCCCN3CCN(c4ccccc4OCC)CC3)c(=O)c2Cl)CC1				1.32 nM		

Further compounds by falling Ki [4], results first:

Ki [1]	Ki [2]	GTP shift [3]	Ki [4]	Ki [5]	Ki [6]	SMILES
			1.02 nM	2.4 nM	0.43 nM	CCOc1ccccc1N1CCN(CCCCCCCn2ncc(Cl)c(N3CCN(CC4COc5ccccc5O4)CC3)c2=O)CC1 (configuration not stated)
0.081 nM	0.047 nM	1.7	0.9 nM			CC(C)Oc1ccccc1N1CCN(CCCCCCCn2ncc(N3CCN(C(=O)c4ccco4)CC3)c(Cl)c2=O)CC1
			0.82 nM			CCOc1ccccc1OCCN1CCN(c2cnn(CCCCCCCN3CCN(c4ccccc4OC)CC3)c(=O)c2Cl)CC1
			0.42 nM	1.23 nM	0.37 nM	COc1ccccc1N1CCN(CCCCCCCn2ncc(Cl)c(N3CCN(C(=O)c4ccco4)CC3)c2=O)CC1
			0.4 nM	1.45 nM	0.54 nM	COc1ccccc1N1CCN(CCCCCCCn2ncc(Cl)c(N3CCN(CC4COc5ccccc5O4)CC3)c2=O)CC1 (configuration not stated)
			0.35 nM	0.8 nM	0.23 nM	CCOc1ccccc1N1CCN(CCCCCCCn2ncc(Cl)c(N3CCN(C(=O)c4ccco4)CC3)c2=O)CC1

Source: ChEMBL document CHEMBL1144990, “Alpha1-adrenoceptor antagonists. 6. Structural optimization of pyridazinone-arylpiperazines. Study of the influence on affinity and selectivity of cyclic substituents at the pyridazinone ring and alkoxy groups at the arylpiperazine moiety” (J Med Chem, 2003)
